# Source: PubChem (several laboratories)
# Hits are enriched below; roughly 9.2% of the tested compounds scored in any of these assays.
# Dynein cargo inh: blocks dynein driven cargo transport along microtubules; 3617.4 mouse cells, GR-EGFP nuclear translocation imaging; test concentration mostly 20 µM; stimulated with dexamethasone, 1 µM; hits give low values; z-score, hits read low; hit rate 0.47% among 220,000;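 active = plate z-score of nuclear minus cytoplasmic receptor signal below a set negative limit, without overly bright fluorescence or cell loss, cut at about -3.5 in these data, passing the limit was not always enough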;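 note: z-score of nuclear minus cytoplasmic ring GR-EGFP intensity difference per well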
#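 Buffer or medium – tet-free medium with charcoal-stripped serum · Signal – automated 10x imaging of fixed Hoechst-stained cells · Also added – dexamethasone agonist, 1.0 µM final, for 30 min · Incubation – induction 48 h, compound 1 h, agonist 30 min · Read-out – GR-EGFP nuclear translocation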
# bCat KO growth: beta-catenin-lacking colon tumor cell growth suppression; hit rate 1.5% among 140,000; viability, % at 10 µM; HCT116 beta-catenin knockout viability, CellTiter-Glo, 60 h; hits give low values;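 active = viability at or under a set limit, the compound median less 4 SD, cut at about 6% in these data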;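 note: 0% = Hyamine 1622 control at 20 µM and 100% = untreated cell control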
# L major viab: reduces viability of Leishmania major promastigotes. hit rate 9% among 200,000. inhibition, % at 10 µM. AID 1063. resazurin fluorescence viability; in the data active = inhibition above about 50%;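 note: promastigotes grown with compound for 44 hours at 28 °C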
# PTEN del growth: suppresses growth of cells with PTEN deletion | HCT116 PTEN-null viability, CellTiter-Glo, 60 h; hits give low values | viability, % at 10 µM | hit rate 1.2% among 140,000 | AID 827;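 active = viability at or below a set limit, 4 SD under the median of all tested compounds, cut at about 3.7% in these data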;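 note: PTEN knockout HCT116 line with beta catenin targeted HCT116 as companion control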
# Autophagy HCS: alters autophagy in cells; MEF GFP-LC3 puncta imaging; test concentration mostly 10 µM; calls only at 10 µM (by protocol); hit rate 0.98% among 190,000; AID 463193;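 active = percentage of spot-positive cells more than 3 SD above its plate mean, without a fluorescence outlier flag or 80% toxicity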;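 note: spot-positive cell cutoff set from DMSO-treated cells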
# * = called active by the depositor; i = inactive; x = not tested or not shown; + = active, no number.
SMILES,Dynein cargo inh,bCat KO growth,L major viab,PTEN del growth,Autophagy HCS
Cc1ccc(S(=O)(=O)N2CCC(C(=O)N3CCC[C@H]3C(=O)NCc3ccco3)CC2)cc1,0.212,104.9,-8.1,98.3,+
Cc1ccc(C)c(N2CCN(C(=O)c3ccc(NS(=O)(=O)c4c(C)noc4C)cc3)CC2)c1,-0.101,85.5,92.6*,72.0,i
O=[N+]([O-])c1cc(S(=O)(=O)N2CCCCC2)ccc1NCCN1CCOCC1,0.479,x,7.9,x,i
COc1ccc(/C=N/NC(=O)c2nc(-c3ccccc3)n(-c3ccccc3)n2)c(O)c1,-0.589,9.3,99.3*,7.9,i
CCOC(=O)c1c(NC(=O)CSc2nnc(-c3ccncc3)n2Cc2ccco2)sc(C)c1C,1.9,85.9,56.5*,82.2,i
Cc1ccc(-n2ncc(C(=O)Nc3ccc(Cl)cc3)c2C2CCNCC2)cc1C,-0.863,x,98.7*,x,i
CCc1ccc(-c2csc3ncn(CC(=O)N4CCOCC4)c(=O)c23)cc1,0.0904,94.3,-5.7,95.6,i
Cc1ccc(NS(=O)(=O)c2ccc(Br)s2)cc1S(=O)(=O)N1CCOCC1,-0.39,x,-6.6,x,i
Cn1c(-c2ccc([N+](=O)[O-])cc2)nc2ccccc21,0.776,x,12.8,x,i
O=C(c1ccc(Cn2c(=S)[nH]c3cc4c(cc3c2=O)OCO4)cc1)N1CCN(c2ncccn2)CC1,-0.0753,x,11.2,x,i
CCc1ccc(Nc2cnn(-c3nc4ccccc4s3)c(=O)c2Cl)cc1,1.22,64.4,65.3*,69.0,i
C=CCN=C1CC(C)(C)CC(=O)/C1=C(\O)CCCN1C(=O)c2ccccc2C1=O,1.72,x,0.1,x,i
O=C(Cc1ccc(Cl)cc1Cl)Nc1cccc(S(=O)(=O)Nc2ccccc2F)c1,0.107,91.1,75.1*,85.8,i
CCOC(=O)c1c(NC(=O)CSc2ccccc2C(=O)O)sc(C)c1C,-0.838,x,-8.5,x,i
CCCCc1ccc(-n2c(Cc3cccs3)n[nH]c2=S)cc1,-0.631,x,1.8,x,i
O=C(NC(=S)NNC(=O)c1cnccn1)c1ccc(F)cc1,-0.456,x,100.4*,x,i
O=C(c1ccc([N+](=O)[O-])cc1[N+](=O)[O-])n1cnc2ccccc21,0.461,x,-6.2,x,i
O=C(CCN1CCC(c2ccccc2)C1)c1cccs1 (centres undefined),-0.678,15.8,71.5*,2.8*,i
CCc1nc2ccccc2n1CC(O)COCC1CC=CCC1 (centres undefined),1.17,x,4.4,x,i
S=C(Nc1ccccc1Cl)NC1CCN(Cc2ccccc2)CC1,0.24,51.0,94.6*,58.1,i
COc1ccc(CN2CCN(C(=O)c3ccc(-c4ccccc4)cc3)CC2)c(OC)c1OC,-1.63,x,15.4,x,i
CCN(C(=O)COc1ncnc2sccc12)c1ccccc1,-0.688,x,-9.6,x,i
CCc1nc(N2CCN(S(C)(=O)=O)CC2)c2c3c(sc2n1)CCCC3,-0.407,x,25.0,x,i
Oc1ccc(/C=N/NC(=S)NCCN2CCOCC2)c(O)c1,-0.747,x,95.9*,x,i
Fc1ccc(COc2ccccc2C(=S)N2CCCC2)cc1,0.252,98.5,6.8,91.0,i
SMILES,Dynein cargo inh,bCat KO growth,L major viab,PTEN del growth,Autophagy HCS
CC(C)(C)C(=O)NC(=S)Nc1sc2c(c1C#N)CCCCC2,-0.331,94.9,12.1,91.6,i
COc1cc2c(cc1OC)CN(C(=O)c1ccc(S(=O)(=O)N(C)c3ccccc3)cc1)CC2,0.981,x,99.0*,x,i
COC(=O)CCCn1c(C)cc(C(=O)CCl)c1C,-0.976,x,100.4*,x,i
COc1cc(NC(=S)NCc2cccnc2)cc(OC)c1,3.33,88.5,95.8*,91.4,i
COc1ccccc1Nc1nc(-c2sc(NC(=O)c3ccccc3)nc2C)cs1,0.629,92.5,81.1*,80.0,i
CC(C)NC(=S)N/N=C1\CCCc2ccccc21,-0.492,x,-0.8,x,i
CC(C)(C)c1cc(C(=O)N/N=C/c2ccc(F)cc2)n(-c2ccccc2)n1,0.597,74.8,29.9,74.9,i
Fc1cccc(-c2cc3nc4c(c(NCc5ccco5)n3n2)CCCC4)c1,-0.443,64.8,86.7*,65.1,i
O=C(NCCc1ccccc1)C1CCN(Cc2ccccc2F)CC1,-0.071,105.0,71.2*,90.0,i
